CHO parental Ca = counter-screen: ATP calcium response change in parental CHO cells. parental CHO-K1, ATP-induced calcium, Fluo-8 fluorescence. inhibition, % at 5.6 µM. 0.63% of 330,000 active. AID 463079;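 active = inhibition above that plate's mean sample inhibition plus 3 SD, cut at about 26% in these data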;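 note: 0% = ATP-challenged DMSO wells and 100% = DMSO wells without ATP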
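test system = CHO parental line | reagent = ATP stimulus | measured by = intracellular calcium via Fluo-8 no-wash fluorescent dye | control set = ATP and no-ATP DMSO wells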
TAAR1 antag = human TAAR1 antagonism | Q96RJ0 | CHO RD-HGA16 TAAR1, Fluo-8 calcium fluorescence, antagonist | inhibition, % at 3 µM | 1.5% of 360,000 active | AID 624466;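 active = inhibition above a per-plate cutoff, the mean inhibition of test compounds on that plate plus 3 SD, cut at about 49% in these data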;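 note: 0% = DMSO plus EC80 beta-PEA response and 100% = DMSO alone without agonist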
Target sequence (Q96RJ0 whole entry, looked up): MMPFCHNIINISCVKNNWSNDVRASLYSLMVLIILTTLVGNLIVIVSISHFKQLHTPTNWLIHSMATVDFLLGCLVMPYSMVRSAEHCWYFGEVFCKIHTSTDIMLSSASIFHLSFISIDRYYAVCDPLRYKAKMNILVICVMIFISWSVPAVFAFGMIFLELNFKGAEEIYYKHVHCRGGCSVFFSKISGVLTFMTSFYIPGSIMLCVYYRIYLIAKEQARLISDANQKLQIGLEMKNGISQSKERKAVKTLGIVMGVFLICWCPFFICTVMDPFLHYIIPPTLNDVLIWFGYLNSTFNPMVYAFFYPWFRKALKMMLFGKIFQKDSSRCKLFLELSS
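Test system – hTAAR1-expressing CHO RD-HGA16 cells, Gα16-coupled · Reagent – β-PEA at EC80 concentration, post-compound challenge · Compound dosing – 3 µM, single point · Timing – 140 s kinetic read after compound, 140 s after agonist · Detection – Fluo-8 intracellular calcium dye fluorescence, real-time kinetic reads · Control set – DMSO and EC80 PEA controls · Repeats – n of 1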
TAAR1 ag = agonists of human TAAR1. Q96RJ0. CHO RD-HGA16 TAAR1, Fluo-8 calcium fluorescence; vehicle wells 0%, saturating PEA agonist 100%. activation, % at 3 µM. 0.99% of 360,000 active;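 active = activation above the mean activation of all test compounds in the run plus 3 SD, cut at about 38% in these data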
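test system = CHO RD-HGA16 cells carrying human TAAR1 plus Gα16 | schedule = 17-24 h seeding, 75 min 37 °C dye, 30 min RT | compound dosing = 3 µM single concentration | control set = DMSO and PEA EC100 | replicates = n 1 | signal = Fluo-8 fluorescence, 5 s baseline then 140 s kinetic read | measure = percent activation vs PEA EC100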
GPR7 antag = antagonists of human GPR7 (neuropeptides B/W receptor 1) | P48145 | GPR7-expressing cells, fluorescence antagonist assay | inhibition, % at 4.4 µM | 1.1% of 290,000 active; in the data active = inhibition above about 16%, passing the limit was not always enough;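 note: cells stimulated with the agonist NPW; 0% = agonist with vehicle and 100% = vehicle without agonist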
Target sequence (P48145 whole entry, looked up): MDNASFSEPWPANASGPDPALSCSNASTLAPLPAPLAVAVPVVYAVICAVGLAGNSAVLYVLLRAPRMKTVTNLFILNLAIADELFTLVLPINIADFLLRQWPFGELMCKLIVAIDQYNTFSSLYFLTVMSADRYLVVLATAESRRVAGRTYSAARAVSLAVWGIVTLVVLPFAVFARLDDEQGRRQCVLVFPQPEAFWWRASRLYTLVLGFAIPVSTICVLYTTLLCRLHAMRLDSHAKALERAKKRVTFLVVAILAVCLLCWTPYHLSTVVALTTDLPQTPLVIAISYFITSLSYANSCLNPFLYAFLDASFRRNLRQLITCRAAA
OX1R antag-1 = blocks the human orexin 1 receptor; OX1R-expressing cells, FRET antagonist read-out; inhibition, % at 6.6 µM; 1.8% of 330,000 active; AID 485270; in the data active = inhibition mostly above about 38%, no sharp cut-off; inactive = mostly below about 40%;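 note: 0% = agonist challenge alone and 100% = reference antagonist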
OX1R antag-2 = antagonists of human orexin 1 receptor; CHO/OX1R cells, Fluo-8 calcium fluorescence, orexin A; inhibition, % at 5 µM; 0.43% of 330,000 active;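 active = inhibition above its plate's threshold, mean inhibition of all tested compounds on the plate plus 3 SD, cut at about 37% in these data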;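 note: 0% = orexin A challenge wells and 100% = SB-334867-A antagonist wells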
TAAR1 nonsel count = counter-screen for TAAR1 antagonists: nonselective antagonists. AID 651780. 77% of 2,400 active. inhibition, % at 3 µM. counterscreen cell line, calcium fluorescence, antagonist mode. shares compounds with TAAR1 antag; in the data active = inhibition above about 22%;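 note: CHO-Ga16 host cells stimulated with ATP at an EC80 level; 0% = agonist EC80 plus vehicle and 100% = vehicle without agonist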
TAAR1 antag conf = confirmation of human TAAR1 antagonists. shares compounds with TAAR1 antag. TAAR1-expressing cells, fluorescence antagonist read-out. inhibition, % at 3 µM. 40% of 2,400 active; in the data active = inhibition above about 49%;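 note: CHO-Ga16 host cells challenged with agonist PEA near its EC80; 0% = agonist at EC80 plus vehicle and 100% = vehicle with no agonist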
Ga16 ag counter = nonselective Ga16 agonism, counter-screen; shares compounds with TAAR1 antag; activation, % at 3 µM; 18% of 2,400 active; Ga16-expressing cells, calcium fluorescence, agonist counterscreen; AID 651953; in the data active = activation above about 12%;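 note: 0% = vehicle wells and 100% = saturating stimulus response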
TAAR1 ag count = TAAR1 agonism, antagonist counter-screen | AID 651955 | 2% of 2,400 active | activation, % at 3 µM | shares compounds with TAAR1 antag | hTAAR1 cell line, fluorescence activation, agonist mode; in the data active = activation above about 37%;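 note: CHO cells stably expressing TAAR1 with calcium dye readout; 0% = DMSO vehicle and 100% = full agonist response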
Numbers without * were called inactive. In the library only some 4.6% were active in any assay of this set; here they are far more common.

Results for N#C/C(=C\c1ccc(-c2ccc(C(=O)O)cc2)o1)C(=O)Nc1ccc(F)cc1 ?
CHO parental Ca: -5.3; TAAR1 antag: 70.1*; TAAR1 ag: 22.0; GPR7 antag: -5.9; OX1R antag-1: 16.6; OX1R antag-2: -13.8; TAAR1 nonsel count: 33.2*; TAAR1 antag conf: 44.8; Ga16 ag counter: 16.6*; TAAR1 ag count: 20.0

How did Cc1ccc(S(=O)(=O)N2CCN(C(=O)COC(=O)CNC(=O)c3ccc(Cl)cc3Cl)CC2)c(C)c1 do in these assays?
TAAR1 antag: 15.7; TAAR1 ag: 1.7

What do the screens show for `Cc1ccccc1S(=O)(=O)Cc1ccc(C(=O)NC2CC2)o1`?
CHO parental Ca: 1.2; TAAR1 antag: -11.6; TAAR1 ag: 2.8; GPR7 antag: -1.6; OX1R antag-1: 7.4; OX1R antag-2: 0.6

How did COc1cc(C)cc(OC)c1OCC(=O)Nc1cc(C)on1 do in these assays?
CHO parental Ca: -17.2; TAAR1 antag: 88.2*; TAAR1 ag: -2.4; OX1R antag-1: 2.4; OX1R antag-2: -22.9; TAAR1 nonsel count: 5.7; TAAR1 antag conf: 2.1; Ga16 ag counter: 2.4; TAAR1 ag count: 2.6

What do the screens show for `O=C(NC1c2ccccc2Oc2ccccc21)c1ccc([N+](=O)[O-])cc1`?
TAAR1 antag: -30.5; TAAR1 ag: -1.1

Results for CC(C)CN1CC(=O)N2C(c3ccccc3)c3[nH]c4ccccc4c3C[C@H]2C1=O (stereo not given in full) ?
CHO parental Ca: -5.7; TAAR1 antag: 60.8*; TAAR1 ag: 36.5; GPR7 antag: 11.3; OX1R antag-1: -2.7; OX1R antag-2: -11.7; TAAR1 nonsel count: 23.2*; TAAR1 antag conf: 44.5; Ga16 ag counter: 12.8*; TAAR1 ag count: 17.6

How did CCC(=O)c1ccc(OC(=O)C2CCN(C3=NS(=O)(=O)c4ccccc43)CC2)cc1 do in these assays?
CHO parental Ca: -24.6; TAAR1 antag: -6.9; TAAR1 ag: 5.9; OX1R antag-1: 3.3; OX1R antag-2: -6.3

Results for Cc1ccc2nc(-c3ccc(-c4cccc(Cl)c4)cc3)c(NCc3ccccc3)n2c1 ?
CHO parental Ca: -17.2; TAAR1 antag: 63.5*; TAAR1 ag: 6.8; OX1R antag-1: 48.0; OX1R antag-2: -38.0; TAAR1 nonsel count: 31.8*; TAAR1 antag conf: 28.2; Ga16 ag counter: 0.4; TAAR1 ag count: 0.6

Results for Cc1ccc(Nc2nc(-c3cccnc3)nc3ccccc23)cc1 ?
CHO parental Ca: -32.1; TAAR1 antag: 56.2*; TAAR1 ag: -0.6; GPR7 antag: -6.0; OX1R antag-1: 11.7; OX1R antag-2: -6.4; TAAR1 nonsel count: 16.6; TAAR1 antag conf: 27.3; Ga16 ag counter: 3.4; TAAR1 ag count: -1.1

Results for Cc1cccc(NC(=O)c2cc(-c3ccccn3)nc3ccccc23)c1C ?
CHO parental Ca: -23.3; TAAR1 antag: 70.3*; TAAR1 ag: 7.7; GPR7 antag: -4.7; OX1R antag-1: 5.5; OX1R antag-2: -11.0; TAAR1 nonsel count: 33.9*; TAAR1 antag conf: 56.0*; Ga16 ag counter: 10.6; TAAR1 ag count: 8.3

What do the screens show for `CCOC(=O)c1c(C)[nH]c(C(=O)N/N=C\c2ccccc2Cl)c1C`?
CHO parental Ca: -19.6; TAAR1 antag: 54.9*; TAAR1 ag: 8.3; GPR7 antag: 6.4; OX1R antag-1: 27.1; OX1R antag-2: 2.4; TAAR1 nonsel count: 37.6*; TAAR1 antag conf: 55.9*; Ga16 ag counter: 11.3; TAAR1 ag count: 10.0

How did O=C(COc1ccccc1)N1CCN(S(=O)(=O)c2cccc([N+](=O)[O-])c2)CC1 do in these assays?
CHO parental Ca: 4.9; TAAR1 antag: -3.0; TAAR1 ag: -1.0; GPR7 antag: -13.4; OX1R antag-1: 19.4; OX1R antag-2: -27.3

What do the screens show for `CC1(c2nnc(-c3cccc(Cl)c3)o2)CC(c2ccccc2)=NO1` (stereo not given)?
CHO parental Ca: -19.6; TAAR1 antag: 10.6; TAAR1 ag: 15.6; OX1R antag-1: 23.2; OX1R antag-2: -24.8

How did O=C1N/C(=C/c2ccc(Br)cc2)C(O)=C1C=NCc1ccccc1 do in these assays?
CHO parental Ca: -10.5; TAAR1 antag: 105.0*; TAAR1 ag: -0.2; GPR7 antag: -9.3; OX1R antag-1: 10.7; OX1R antag-2: -10.8; TAAR1 nonsel count: 2.1; TAAR1 antag conf: 0.8; Ga16 ag counter: 0.2; TAAR1 ag count: 2.8

Results for CC(C)C[C@H]1CN=C(N(C)C)N1CCc1cccc(F)c1 ?
CHO parental Ca: -3.9; TAAR1 antag: 7.5; TAAR1 ag: 14.4; OX1R antag-1: -0.3; OX1R antag-2: -29.3

Results for CN(/C=C/C(=C\C=[N+](C)c1ccccc1)OCCCS(=O)(=O)[O-])c1ccccc1 ?
CHO parental Ca: -0.6; TAAR1 antag: -10.9; TAAR1 ag: -0.4; GPR7 antag: -11.3; OX1R antag-1: 25.0; OX1R antag-2: -4.1

Results for CCN(CC(=O)NCc1cccs1)C(=O)c1ccc(S(=O)(=O)N(C)c2ccccc2)cc1 ?
CHO parental Ca: -9.2; TAAR1 antag: 15.8; TAAR1 ag: 3.8; OX1R antag-1: 4.4; OX1R antag-2: -9.6

How did O=C(COc1ccc(Cl)cc1)Nc1nc(-c2cccs2)cs1 do in these assays?
CHO parental Ca: -7.8; TAAR1 antag: 68.5*; TAAR1 ag: 19.1; GPR7 antag: -3.0; OX1R antag-1: 42.4; OX1R antag-2: -5.5; TAAR1 nonsel count: 22.6*; TAAR1 antag conf: 32.4; Ga16 ag counter: 3.0; TAAR1 ag count: 0.9

Results for COc1ccc(-c2cc(C(=O)N/N=C/c3cc(OC)c(OC)cc3OC)c3ccccc3n2)cc1 ?
CHO parental Ca: -19.2; TAAR1 antag: 68.2*; TAAR1 ag: 8.5; OX1R antag-1: 2.8; OX1R antag-2: -25.5; TAAR1 nonsel count: 28.2*; TAAR1 antag conf: 36.0; Ga16 ag counter: 6.1; TAAR1 ag count: 2.7

Results for CCn1cc(C(=O)NCC2CCCO2)c2cc(OC)c(OC)cc2c1=O (stereo not given) ?
CHO parental Ca: -11.7; TAAR1 antag: -1.3; TAAR1 ag: 14.4; GPR7 antag: -7.1; OX1R antag-1: 4.8; OX1R antag-2: -3.5

High-throughput results deposited in PubChem BioAssay by The Scripps Research Institute Molecular Screening Center.
